Most compounds without a hit are left out; they make up all but 2.6% or so of the library.
Platelet DG rel: inhibitors of platelet dense granule secretion, primary screen, cell-based, MLPCN, human platelets. human platelet-rich plasma, SFLLRN dense granule ATP release, luminescence. inhibition, %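 (compounds screened at 7.5 µM in platelet-rich plasma)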. hit rate 0.22% among 300,000;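 active means mean replicate score, as percent of positive control, at or above 50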
SENP7 block: SENP7 protease inhibitors, primary screen, biochemical, luminescence, uHTS | Sentrin-specific protease 7 (Homo sapiens), Q9BQF6 | recombinant SENP7, Z-RLRGG-aminoluciferin luminescence, 40 min | inhibition, % at 5 µM | hit rate 1.5% among 330,000;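 active means inhibition above about 50% at the single test dose, limit read from the data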;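 further: plate controls were DMSO with enzyme for no effect and no enzyme buffer wells for full effect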
Target sequence (Q9BQF6 706-1050 limits assumed): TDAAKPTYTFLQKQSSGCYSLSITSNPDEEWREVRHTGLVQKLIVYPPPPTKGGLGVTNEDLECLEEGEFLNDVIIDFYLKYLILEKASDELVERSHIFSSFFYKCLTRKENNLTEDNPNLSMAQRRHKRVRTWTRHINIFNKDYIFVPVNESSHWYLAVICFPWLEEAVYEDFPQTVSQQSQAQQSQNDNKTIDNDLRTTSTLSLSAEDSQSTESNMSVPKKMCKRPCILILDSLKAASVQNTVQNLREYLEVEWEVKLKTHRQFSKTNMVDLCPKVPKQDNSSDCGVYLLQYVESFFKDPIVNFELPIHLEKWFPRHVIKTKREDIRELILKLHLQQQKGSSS
SENP8 block-1: human SENP8 protease inhibitors, primary screen, biochemical, fluorescence, Nedd8 protein substrate, uHTS | Sentrin-specific protease 8 (Homo sapiens), Q96LD8 | recombinant SENP8 | inhibition, % at 20 µM | hit rate 0.64% among 360,000 | AID 602440, 2012; in the data active means inhibition mostly above about 40%, no sharp cut-off; inactive means mostly below about 27%
SENP1 FRET inh: human SENP1 catalytic domain inhibitors, primary screen, biochemical, FRET, uHTS. Sentrin-specific protease 1 (Homo sapiens), Q9P0U3. hit rate 0.21% among 360,000. AID 624204, 2012. inhibition, % at 10 µM. recombinant SENP1 catalytic domain, CyPet-SUMO1-YPet FRET cleavage;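 active means inhibition at least 30% at 10 µM, raw YFP signal under a set limit, fluorescence ratio 0.5 to 1.5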;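 further: 0% = enzyme with DMSO and 100% = no enzyme wells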
Target sequence (Q9P0U3 419-644 limits assumed): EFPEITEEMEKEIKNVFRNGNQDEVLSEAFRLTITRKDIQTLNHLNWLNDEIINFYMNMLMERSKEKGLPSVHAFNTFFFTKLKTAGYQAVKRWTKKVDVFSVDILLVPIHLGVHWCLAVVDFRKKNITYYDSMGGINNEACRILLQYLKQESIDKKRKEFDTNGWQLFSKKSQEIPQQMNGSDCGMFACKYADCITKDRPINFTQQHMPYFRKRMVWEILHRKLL
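Test system: hSENP1 catalytic domain, recombinant; Amount: 20 pM final SENP1 enzyme; Medium: Tris pH 8 buffer plus EDTA, NaCl, BME, BSA, NP40, catalase; Schedule: 50 min enzyme reaction, room temperature, light-protected; Technique: FRET fluorescence in CFP and YFP emission channels; Controls: no-enzyme wells low, DMSO-plus-enzyme wells high control.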
SENP6 block: SENP6 protease inhibitors, primary screen, biochemical, luminescence, uHTS. Recombinant SENP6 catalytic domain, aminoluciferin luminescence. hit rate 1.8% among 330,000. AID 2599, 2010. inhibition, % at 10 µM;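 active means inhibition above about 50% at the single tested dose, limit read from the data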;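 further: plate controls were DMSO wells with enzyme for no effect and DMSO wells lacking enzyme for full effect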
SENP8 block-2: SENP8 protease inhibitors, primary screen, biochemical, luminescence; Sentrin-specific protease 8 (Homo sapiens), Q96LD8; purified SENP8, Z-RLRGG-aminoluciferin cleavage; inhibition, % at 10 µM; hit rate 1.2% among 330,000; AID 2540, 2010; in the data active means inhibition above about 50%
SENP1 conf: human SENP1 catalytic domain inhibitors, confirmation, biochemical, FRET endpoint, single concentration; recombinant SENP1, CyPet-SUMO1-YPet FRET cleavage; shares compounds with SENP1 FRET inh; inhibition, % at 10 µM; hit rate 34% among 520; in the data active means inhibition mostly above about 35%, no sharp cut-off; inactive means mostly below about 32%;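 further: 0% = enzyme with DMSO and 100% = no enzyme control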
SENP1 kin conf: human SENP1 catalytic domain inhibitors, confirmation, biochemical, kinetic FRET, single concentration. recombinant SENP1, CyPet-SUMO1-YPet FRET kinetic cleavage. inhibition, % at 10 µM. AID 651690, 2012. shares compounds with SENP1 FRET inh. hit rate 26% among 520; in the data active means inhibition mostly above about 32%, no sharp cut-off; inactive means mostly below about 29%;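 further: 0% = DMSO with enzyme and 100% = no enzyme substrate only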
The depositor's hits bear a star; ? = inconclusive; . = no result shown.

SMILES	Platelet DG rel	SENP7 block	SENP8 block-1	SENP1 FRET inh	SENP6 block	SENP8 block-2	SENP1 conf	SENP1 kin conf
O=C(COC(=O)CCC1CCCC1)Nc1ccc(F)cc1Cl	.	5	-1	4	-9	-1	.	.
COc1ccc(C(=O)O/N=C(\N)c2ccc(OC)c(OC)c2)c(OC)c1	5	0	30	-2	4	-8	.	.
COc1ccc(O)c(C(=O)c2cc(C#N)c(=O)n(CC3CCCO3)c2)c1 (centres undefined)	2	0	-16	39*	-4	3	30	36*
CCN(CC)c1nc2cc(C)ccc2cc1/C=C(\C#N)C(N)=O	-4	5	-105	79*	0	7	58*	33
Brc1ccc(NC2=Nc3ccccc3CC2)cc1	5	45	0	0	-19	34	.	.
O=S(=O)(c1ccc(-c2n[nH]c(=S)o2)cc1)N1CCCC1	-14	-10	-322	-2	7	-3	.	.
Oc1ccc(C=NN=C2c3ccccc3-c3ccccc32)c(O)c1	.	.	32	71*	.	.	78*	51*
O=C(OCc1csc(-c2ccccc2)n1)C1=NN(c2ccccc2)C(=O)CC1	.	5	-2	0	-2	2	.	.
CCCN(CCC)c1ccc(/C=C/c2ccc3cc(OCC)ccc3n2)cc1	-4	.	-289	-22	.	.	.	.
COc1c(O)cccc1[C@H](O)C1CCN(CCc2ccc(F)cc2)CC1	14	1	16	30*	2	-5	5	11
C/C(=N\Nc1nc(-c2ccccc2O)nc2ccccc12)c1ccccc1	1	-2	18	3	-31	-13	.	.
COc1ccc(C(=O)Nc2nc3ccccc3s2)cc1OC	-1	15	-102	-2	21	6	.	.
COCCN1C(=O)CCC1(C)c1nnnn1-c1ccc2ccccc2c1 (centres undefined)	.	.	13	2	.	.	.	.
COc1cc(NC(=O)CCn2c(=S)[nH]c3ccccc3c2=O)cc(OC)c1OC	.	.	10	1	.	.	.	.
O=C(NN1C(=O)C2C(c3ccccc3)C=CC(c3ccccc3)C2C1=O)c1cccc(Br)c1 (centres undefined)	4	2	4	40*	-10	4	11	12
COc1ccc(OC)c(CCNC(=O)c2ccc3c(=O)[nH]c4c(C(=O)NC(C)C)sc(=S)n4c3c2)c1	7	3	22	50*	5	6	41*	40*
Cn1ncc(N=Cc2ccccc2O)c1C(=O)Nc1ccccc1	0	-7	9	37*	-8	-4	18	28
CC(=O)c1cc(C#N)c(SCC(=O)O)nc1C	27	10	11	4	9	1	.	.
CCN(CC)S(=O)(=O)c1cc([N+](=O)[O-])ccc1N=Nc1c(O)[nH]c2ccccc12	7	.	43*	46*	.	.	4	3
Cc1ccc(NC(=O)c2ccc(NCc3ccco3)c([N+](=O)[O-])c2)cc1Cl	0	-3	22	37*	-5	-7	24	17
Cc1ccccc1NC(=O)c1cccc(C(=O)Nc2ccccc2C)n1	2	-3	12	38*	2	-3	-5	-4
CNC(=O)COC(=O)/C=C/c1nc2ccccc2s1	-1	-8	1	2	-17	-9	.	.
O=S1(=O)CC(N2CCCCC2)CN1Cc1cn(Cc2cccc(Cl)c2)nn1 (centres undefined)	.	.	1	1	.	.	.	.
CC1Nc2ccc(C(=O)NC3CCCCC3)cc2NC1=O (centres undefined)	-4	10	-150	41*	-28	-2	17	16
CCN(CC)CCNc1cccc2sc3ccccc3c(=O)c12	.	.	44*	32*	.	.	38*	26
SMILES	Platelet DG rel	SENP7 block	SENP8 block-1	SENP1 FRET inh	SENP6 block	SENP8 block-2	SENP1 conf	SENP1 kin conf
O=C1c2ccccc2S(=O)(=O)N1CCS(=O)(=O)c1ccc(F)cc1	2	8	17	1	-15	-2	.	.
Cn1cc(Cl)c(C(=O)N/N=C/c2ccc(OS(=O)(=O)c3ccccc3)cc2)n1	-2	3	19	2	-10	-4	.	.
O=C(NC(=S)Nc1ccccc1O)c1cncc(Br)c1	8	4	8	30*	-6	-4	6	4
O=C(Nc1nc2cc3c(cc2s1)OCO3)c1ccco1	22	.	-352	3	.	.	.	.
O=C(Nc1ccc2c(c1)CCCN2C(=O)c1ccccc1)c1ccccc1Br	9	20	17	1	38	25	.	.
CCOC(=O)Cn1c(=O)c(-c2cc(Br)ccc2N)nc2ccccc21	7	6	40	86*	-4	-2	16	15
C=CCOc1c(Br)cc(/C=C2/NC(=S)N(C(C)=O)C2=O)cc1OC	6	-5	-122	55*	-17	0	40*	57*
Cc1cc(OCC(=O)NNC(=S)NC(=O)c2ccc(Br)o2)ccc1Cl	.	-1	1	0	0	0	.	.
COc1cc(/C=C2\SC(=S)N(CC(=O)O)C2=O)ccc1OC(=O)c1ccco1	2	1	24	39*	3	-14	83*	63*
CCOc1cc(/C=C2\N=C(SCC)SC2=O)cc([N+](=O)[O-])c1OC(C)=O	5	3	36	5	26	27	.	.
COc1cc(/C=C/c2ccc3c([N+](=O)[O-])cccc3n2)ccc1OCC(=O)O	13	-1	34	54*	-2	1	26	19
O=C(NC[C@@H]1CCCO1)c1cccc2c1C(=O)c1ccc(N3CCOCC3)cc1S2(=O)=O	.	12	4	76*	2	6	64*	41*
COC(=O)c1ccc(-c2nc(O)c(C)s2)cc1	2	-7	-222	41*	1	-4	87*	56*
Cn1c(=O)oc2cc(S(=O)(=O)N3CCN(c4ccc(F)cc4)CC3)ccc21	?	-9	14	37*	-1	-10	6	3
Cc1cnc(C(=O)N2CCN(S(=O)(=O)c3ccc(F)c(F)c3F)CC2)cn1	.	-12	3	1	-6	11	.	.
C[C@@H]1O[C@@H](OC[C@H]2O[C@@H](Oc3cc(O)c4c(=O)cc(-c5ccc(O)c(O)c5)oc4c3)[C@H](O)[C@@H](O)[C@@H]2O)[C@H](O)[C@H](O)[C@H]1O	.	5	29	43*	-5	7	57*	42*

Compound activity: PubChem, several laboratories
